Data: ChEMBL document CHEMBL1909500, “Synthesis and in vitro anticancer activity of 6,7-methylenedioxy (or 5-hydroxy-6-methoxy)-2-(substituted selenophenyl)quinolin-4-one analogs” (Eur J Med Chem, 2011)
pIC50: −log10 of the molar value.

Key:
[1] = test system: HL-60; test: Cell cycle arrest in human HL60 assessed as cell accumulation in G0/G1 phase at 1 uM after 24 hrs pretreated with pan-caspase inhibitor z-VAD-fmk for 3 hrs by propidium iodide staining-based flow cytometric analysis; assay type: functional; design: scale not given: the % may be the effect or the level left
How it was run: (§1)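 HL-60 cells were preincubated for 3 h with or without the pan-caspase inhibitor z-VAD-fmk, then co-exposed to compound at 1 μM for 24 h. Cells were washed in PBS and fixed overnight in ice-cold 70% ethanol at −20 °C. They were stained for 30 min in the dark with propidium iodide 4 μg/mL, 0.1 mg/ml RNase and 1% Triton X-100. DNA content was read on a FACScan flow cytometer.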

[2] = test system: SK-MEL-28; test: Anticancer activity against human SK-MEL-28 cells after 48 hrs by MTT assay; assay type: functional; conditions: SK-MEL-28, 48 h
[3] = test system: HL-60; test: Cell cycle arrest in human HL60 assessed as cell accumulation in Sub-G1 phase at 1 uM after 24 hrs by propidium iodide staining-based flow cytometric analysis; assay type: functional; how it was run: as §1
[4] = test system: EKVX; test: Anticancer activity against human EKVX cells after 48 hrs by MTT assay; assay type: functional
[5] = test system: BT-549; test: Anticancer activity against human BT549 cells after 48 hrs by MTT assay; assay type: functional; conditions: BT-549, 48 h
[6] = test system: HCC 2998; test: Anticancer activity against human HCC2998 cells after 48 hrs by MTT assay; assay type: functional; conditions: HCC 2998, 48 h
[7] = test system: SW-620; test: Anticancer activity against human SW620 cells after 48 hrs by MTT assay; assay type: functional; conditions: SW-620, 48 h
[8] = test system: COLO 205; test: Anticancer activity against human COLO205 cells after 48 hrs by MTT assay; assay type: functional; conditions: COLO 205, 48 h
[9] = test system: SF-539; test: Anticancer activity against human SF539 cells after 48 hrs by MTT assay; assay type: functional; conditions: SF-539, 48 h
[10] = test system: A498; test: Anticancer activity against human A498 cells after 48 hrs by MTT assay; assay type: functional; conditions: A498, 48 h
[11] = test system: MDA-MB-468; test: Anticancer activity against human MDA-MB-468 cells after 48 hrs by MTT assay; assay type: functional; conditions: MDA-MB-468, 48 h
[12] = test system: Detroit 551; test: Cytotoxicity against human Detroit 551 cells after 48 hrs by MTT assay; assay type: cell-based; conditions: Detroit 551, 48 h
How it was run: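 Hep 3B (hepatoma) or Detroit 551 (normal skin) cells, grown at 37 °C and 5% CO₂ in DMEM with 10% FBS, penicillin/streptomycin and 1% L-glutamine, were used in log phase. Cells were exposed to vehicle or compound for 48 h. Growth was read by MTT reduction at 570 nm, and IC50 was calculated.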

[13] = read-out: pLC50 (the source's name) (converted)

Work on `Cc1ccc(-c2cc(=O)c3cc4c(cc3[nH]2)OCO4)[se]1` yielded an Activity [1] of 8.3%, a GI50 [2] of 0.794 µM and a CC50 [2, 13] greater than 100 µM. It also gave a TGI ([2]; read-out: pTGI) greater than 100 µM, an Activity [3] of 21% and a GI50 [4] of 0.617 µM. It also gave a CC50 [4, 13] greater than 100 µM, a TGI ([4]; read-out: pTGI) greater than 100 µM and a GI50 [5] of 0.447 µM. It also gave a CC50 [5, 13] greater than 100 µM, a TGI ([5]; read-out: pTGI) greater than 100 µM and a GI50 [6] of 0.288 µM. It also gave a CC50 [6, 13] greater than 100 µM, a TGI ([6]; read-out: pTGI) greater than 100 µM and a GI50 [7] of 0.407 µM. The CC50 [7, 13] was greater than 100 µM, the TGI ([7]; read-out: pTGI) was greater than 100 µM and the GI50 [8] was 2.63 µM. For the same compound, the CC50 [8, 13] was greater than 100 µM, the TGI ([8]; read-out: pTGI) was greater than 100 µM and the GI50 [9] was 0.245 µM. The CC50 [9, 13] was greater than 100 µM, the TGI ([9]; read-out: pTGI (converted)) was 0.708 µM and the GI50 [10] was 0.372 µM. The CC50 [10, 13] was greater than 100 µM, the TGI ([10]; read-out: pTGI) was greater than 100 µM and the GI50 [11] was 0.562 µM. It also gave a CC50 [11, 13] greater than 100 µM, a TGI ([11]; read-out: pTGI) greater than 100 µM and a pIC50 [12] of less than 4.60.
